UPR CHOP act = apoptotic UPR (CHOP) activation | activation, % at 10 µM | CHO-CHOP luciferase reporter, luminescence; percent of tunicamycin response over DMSO baseline | 0.34% of 330,000 active;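 active = at 10 µM dose, activation of 40% or more, normalized to positive control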;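 note: 100% = tunicamycin at 10 µg/mL and 0% = DMSO alone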
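Assay system: CHO cells with stable CHOP pathway luciferase reporter; Buffer or medium: F12 plus 10% serum; Times: 16-18 h cell attachment, then 6 h compound exposure, 37 °C; Signal: luciferase luminescence; Read-out basis: percent activation relative to tunicamycin control; Control set: tunicamycin high control, DMSO low control.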
TLR4-MyD88 BLA = inhibitors of human TLR4-MyD88 binding; 0.18% of 200,000 active; O00206+Q99836; inhibition, % at 8.4 µM; HeLa CL3-4 TLR4/MyD88 BLA complementation, FRET ratio; in the data active = inhibition above about 25%;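 note: 0% = vehicle and 100% = reference inhibitor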
CHOP inhibitor = CHOP inhibition in unfolded protein response; 3.8% of 220,000 active; CHO-K1 CHOP-promoter luciferase, tunicamycin-induced, 15-18 h; inhibition, % at 10 µM;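 active = compounds that reduced the stress-induced luciferase reporter signal by more than about 70% of percent inhibition, limit read from the data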;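 note: 0% = tunicamycin plus vehicle and 100% = wells without tunicamycin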
TLR9-MyD88 block = inhibitors of human TLR9-MyD88 binding. Q9NR96+Q99836. CHO BLA complementation TLR9-MyD88, CCF4 FRET ratio. inhibition, % at 4.98 µM. 0.21% of 340,000 active. AID 504734;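 active = inhibition above the mean over all tested compounds plus 3 SD, cut at about 21% in these data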;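 note: 0% = DMSO only wells and 100% = clavulanate BLA inhibitor control wells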
NOD2-RIPK2 inh = blocks binding of human NOD2 to RIPK2; 0.38% of 360,000 active; inhibition, % at 4.98 µM; AID 624267; CHO BLA complementation NOD2-RIPK2, CCF4 ratio; in the data active = inhibition above about 21%;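 note: 0% = vehicle only and 100% = reference blocker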
Target sequence (O43353 whole entry, looked up): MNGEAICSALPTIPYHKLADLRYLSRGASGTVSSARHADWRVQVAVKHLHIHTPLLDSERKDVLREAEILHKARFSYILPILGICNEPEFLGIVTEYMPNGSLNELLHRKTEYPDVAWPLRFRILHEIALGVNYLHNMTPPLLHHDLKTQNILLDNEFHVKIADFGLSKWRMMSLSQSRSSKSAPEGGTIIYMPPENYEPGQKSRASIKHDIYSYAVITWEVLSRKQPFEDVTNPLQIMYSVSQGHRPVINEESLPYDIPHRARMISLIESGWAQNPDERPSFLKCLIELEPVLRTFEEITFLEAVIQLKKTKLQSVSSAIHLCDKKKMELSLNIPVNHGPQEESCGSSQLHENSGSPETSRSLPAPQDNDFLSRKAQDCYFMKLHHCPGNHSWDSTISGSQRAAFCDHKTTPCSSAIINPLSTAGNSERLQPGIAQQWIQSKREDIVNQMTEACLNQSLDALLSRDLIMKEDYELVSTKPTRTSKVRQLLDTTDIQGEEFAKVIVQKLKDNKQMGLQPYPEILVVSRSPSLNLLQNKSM
UPR XBP1 act = activators of adaptive arm of unfolded protein response (XBP1); activation, % at 20 µM; CHO-XBP1 luciferase reporter, IRE1-XBP1 UPR activation, luminescence; percent of tunicamycin response, DMSO as zero; 0.33% of 330,000 active; AID 463104;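 active = versus positive control, 20 µM dose yields 30% or more activation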;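 note: 100% = tunicamycin at 10 µg/mL and 0% = DMSO only wells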
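Material: CHO-XBP1 cells stably carrying IRE1-XBP1-driven luciferase reporter / Amount: 1000 cells per well / Compound: 20 µM, 1% DMSO / Times: 6 h treatment, 37 °C / Detection: luciferase luminescence / Measure: % activation of reporter signal versus tunicamycin and DMSO controls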
* marks the source's active call; other numbers are inactive results; · = no result shown. The sample as a whole holds a higher share of hits than the screen did.

SMILES | UPR CHOP act | TLR4-MyD88 BLA | CHOP inhibitor | TLR9-MyD88 block | NOD2-RIPK2 inh | UPR XBP1 act
Cc1ccc(-c2noc(COc3ccccc3C)n2)cc1 | 3 | -6 | 90* | -6 | -2 | 0
CCOC(=O)C(C)On1c(-c2ccc(Cl)cc2)nc2ccc([N+](=O)[O-])cc21 (stereo not drawn) | 3 | 16 | 72* | -7 | -8 | 4
O=C(Cc1cccc2ccccc12)N/N=C/c1ccc(F)cc1 | 0 | 3 | 74* | -6 | 1 | -4
CCCC1CCC(c2ccc(C(N)=O)cc2)CC1 (stereo not drawn) | -1 | -10 | · | 2 | 0 | 5
Cc1ccc(/C=C2\SC(=S)N(CC(=O)Nc3cccnc3)C2=O)cc1 | 0 | -10 | 86* | 13 | -3 | -1
O=C(N/N=C/c1c(O)ccc2ccccc12)c1[nH]ncc1Br | 2 | -3 | 78* | 6 | 0 | 4
COc1ccc(CCNC(=O)COC(=O)CNS(=O)(=O)c2ccc(SC)c([N+](=O)[O-])c2)cc1 | 0 | · | · | -13 | -8 | 0
O=C(O)CCSc1nnc(SCC(=O)NCC(F)(F)F)s1 | 2 | 2 | 22 | 2 | -10 | 0
O=C(Nc1ccc(Cl)cc1)Nc1ccc2c(c1)OCO2 | 7 | · | · | -14 | -6 | 2
CCOC(=O)CCNC(=O)N1CCCC(N2CCN(c3ccc(OC)cc3)CC2)C1 (stereo not drawn) | 0 | · | · | 12 | -4 | -3
COc1ccccc1Cc1nc(-c2cccnc2)no1 | 2 | · | -12 | 2 | 1 | 6
C/C(=N\NC(=O)CNC(=O)c1ccccc1F)c1ccco1 | -1 | · | · | 1 | -14 | 0
CCOc1cc(-c2nc(-c3ccc(C)nc3OC)no2)cc(OCC)c1OCC | · | -1 | 77* | 10 | -8 | ·
COc1cccc(Cn2c(Oc3cccc(C)c3)nc3c2c(=O)n(C)c(=O)n3C)c1 | 2 | -12 | 79* | -15 | -2 | 3
Cc1cccc(OCC(=O)Nc2ccc3c(C)cc(=O)oc3c2)c1 | 0 | 9 | 92* | -7 | 2 | 0
Cc1ccc(C)c(N2CCN(C(C(=O)NC3CCCC3)C(C)C)CC2)c1 (stereo not drawn) | · | · | · | · | 0 | ·
O=C(O)CSc1cc(C(=O)c2ccccc2O)cn2c(=O)c3c4c(sc3nc12)CCCC4 | · | · | 89* | 1 | -15 | ·
O=C(N/N=C/c1cc([N+](=O)[O-])ccc1O)c1ccc(COc2ccc3c(c2)CCC3)o1 | 21 | · | · | -10 | -4 | 33*
COc1ccc(Nc2ncnc3ccccc23)c(OC)c1 | 1 | 10 | 11 | 5 | -6 | -1
Cn1c(=O)c([N+](=O)[O-])c(NCCCn2ccnc2)c2ccccc21 | 1 | · | 11 | -6 | -2 | -1
CC(=O)c1c(C)nn(CC(O)COc2ccc3c(c2)CCC3)c1C (stereo not drawn) | 0 | 4 | 21 | 7 | -6 | -1
C#CCOCCOCCOCCNc1nc(N2CCN(C(=O)CCCCCCCCCCNC(=O)[C@H]([C@@H](C)CC)n3cc(CCCCCN)nn3)CC2)nc(N2CCN(C(=O)CCCCCCCCCCNC(=O)[C@H](CO)n3cc(CCCCCN)nn3)CC2)n1 | 0 | · | · | 15 | 13 | 5
CC(C)CCNC(=O)CCC(=O)NNc1nc2ccccc2c2nc(-c3ccccc3)nn12 | 1 | 3 | 79* | 5 | 1 | 0
O=C(Nc1cccc(Cl)c1)c1ccc(Cn2cc(Cl)cn2)cc1 | 5 | 1 | 16 | -10 | 0 | 1
CCOC(=O)CSc1nc2cc(OCC)ccc2cc1C#N | 3 | 15 | 93* | 13 | -1 | 12
COCCn1c(C)cc(/C=C2/NC(=O)N(c3cccc(Cl)c3)C2=O)c1C | 3 | -8 | 71* | -1 | -5 | 2
CCOC(=O)C(=Cc1cc(=O)c(OC)co1)C(=O)OCC | · | 11 | 109* | 1 | 1 | ·
O=C(O)CCN1C(=O)/C(=C\c2ccc(-c3nc4ccccc4s3)o2)SC1=S | 3 | 5 | 74* | 10 | -3 | 5

From PubChem BioAssay
